Hits are enriched below; roughly 1.2% of the tested compounds scored in any of these assays.
Fh CTSL1 inh – Fasciola hepatica cathepsin L1 inhibitors, primary screen, counter-screen for PFM18AAP inhibitor project, biochemical, QFRET, fluorogenic peptide substrate | inhibition, % at 5.96 µM | hit rate 0.49% among 300,000 | recombinant F. hepatica cathepsin L1, Z-Leu-Arg-MCA fluorescence;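 active = inhibition above the mean of all tested compounds plus 3 SD, set per screening campaign, cut at about 17% in these data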
TDP2 absorb – human TDP2 enzyme inhibitors, primary screen, biochemical, epi absorbance, recombinant enzyme | inhibition, % at 12.8 µM | hit rate 0.34% among 370,000 | AID 720702, 2013 | Tyrosyl-DNA phosphodiesterase 2 (Homo sapiens), O95551 | T5PNP hydrolysis, p-nitrophenol absorbance 415 nm;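 active = inhibition above the mean of all tested compounds plus 3 SD, set per campaign, cut at about 25% in these data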
Target sequence (O95551 whole entry, looked up): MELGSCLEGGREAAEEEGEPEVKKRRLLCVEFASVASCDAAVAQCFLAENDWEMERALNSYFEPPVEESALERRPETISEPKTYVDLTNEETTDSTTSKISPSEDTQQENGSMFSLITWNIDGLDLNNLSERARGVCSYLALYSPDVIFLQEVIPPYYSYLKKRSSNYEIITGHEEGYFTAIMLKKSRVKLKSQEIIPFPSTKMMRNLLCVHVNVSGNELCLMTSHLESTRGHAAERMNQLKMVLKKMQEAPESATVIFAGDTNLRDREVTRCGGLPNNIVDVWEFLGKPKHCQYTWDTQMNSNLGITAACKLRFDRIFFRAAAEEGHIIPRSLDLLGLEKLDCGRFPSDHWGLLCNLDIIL
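System – recombinant human TDP2 · Quantity – TDP2 enzyme at 120 nM final · Doses – single concentration, 12.8 µM nominal, with 1% DMSO · Incubation – 2 h at 37 °C · Measured by – epi absorbance of p-nitrophenol freed from T5PNP by hydrolysis · Read-out – % inhibition relative to enzyme-containing and enzyme-free wells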
NSD2 inh – NSD2 histone methyltransferase inhibitors, primary screen, biochemical, AlphaScreen, single concentration, set 2; Histone-lysine N-methyltransferase NSD2 (Homo sapiens), O96028; inhibition, % at 12.5 µM; NSD2 peptide methylation, 120 min; hit rate 0.54% among 310,000; in the data active = inhibition above about 50%
SUMO HTRF inh – inhibitors of in vitro SUMOylation cascade, primary screen, biochemical, HTRF, uHTS | HTRF SUMOylation assay, SAE1/SAE2 + UBC9 | hit rate 0.36% among 290,000 | SUMO-conjugating enzyme UBC9 (Homo sapiens), P63279 | inhibition, % at 35 µM; in the data active = inhibition above about 50%, passing the limit was not always enough
Target sequence (P63279 whole entry, looked up): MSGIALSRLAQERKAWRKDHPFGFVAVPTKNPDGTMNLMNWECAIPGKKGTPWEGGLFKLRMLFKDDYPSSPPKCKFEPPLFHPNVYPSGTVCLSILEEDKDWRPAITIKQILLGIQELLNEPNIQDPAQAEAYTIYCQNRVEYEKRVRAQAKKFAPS
TDP2 confirm – human TDP2 enzyme inhibitors, retest, confirmation, biochemical, epi absorbance, recombinant enzyme; shares compounds with TDP2 absorb; hit rate 22% among 1,100; inhibition, % at 12.8 µM; absorbance read-out; in the data active = inhibition above about 25%
A number is an active result; ! = a repeat was not active.

How did CC(C)CCNC(=O)c1c(N)n(Cc2ccc3c(c2)OCO3)c2nc3ccccc3nc12 do in these assays?
Fh CTSL1 inh: inactive; TDP2 absorb: 45; NSD2 inh: inactive; SUMO HTRF inh: inactive; TDP2 confirm: inactive

How did COCCCNC(=O)c1c(N)n(Cc2ccco2)c2nc3ccccc3nc12 do in these assays?
Fh CTSL1 inh: inactive; TDP2 absorb: inactive; NSD2 inh: inactive; SUMO HTRF inh: inactive

What do the screens show for `CNc1ccc2nc3ccccc3[n+](C)c2c1`?
Fh CTSL1 inh: inactive; TDP2 absorb: 45.7; NSD2 inh: 81.3; SUMO HTRF inh: inactive; TDP2 confirm: 32.4

How did CCOc1cc2c(cc1OCC)-n1cccc1C(c1ccccc1OC)NC2 (stereo unspecified) do in these assays?
Fh CTSL1 inh: inactive; TDP2 absorb: inactive; NSD2 inh: inactive; SUMO HTRF inh: inactive

What do the screens show for `C/C(=N\NC(=O)c1ccncc1)c1c(O)n(Cc2ccccc2)c(=O)[nH]c1=O`?
Fh CTSL1 inh: inactive; TDP2 absorb: inactive; NSD2 inh: inactive; SUMO HTRF inh: inactive

How did CCOC(=O)c1ccccc1NC(=O)c1c(O)[nH]c(=S)[nH]c1=O do in these assays?
Fh CTSL1 inh: inactive; TDP2 absorb: inactive

How did CCOc1cc(CNCCc2c[nH]c3ccccc23)cc(Cl)c1OC do in these assays?
Fh CTSL1 inh: inactive; TDP2 absorb: inactive; NSD2 inh: inactive; SUMO HTRF inh: inactive

What do the screens show for `CC(C)OCCCNC(=O)c1c(N)n(Cc2cccs2)c2nc3ccccc3nc12`?
Fh CTSL1 inh: inactive; TDP2 absorb: inactive; NSD2 inh: inactive; SUMO HTRF inh: inactive

How did c1ccc(CCN2CCCCC2)nc1 do in these assays?
TDP2 absorb: inactive; NSD2 inh: inactive

Results for O=C1CC(c2cccnc2)=NN1c1ccccc1 ?
Fh CTSL1 inh: inactive; TDP2 absorb: 46; NSD2 inh: inactive; SUMO HTRF inh: inactive; TDP2 confirm: inactive

Results for CC[C@@H](CO)NC(=O)[C@@H]1C=C2c3cccc4c3c(cn4C)C[C@H]2N(C)C1 ?
Fh CTSL1 inh: 17.4!; TDP2 absorb: 31.1!; SUMO HTRF inh: inactive; TDP2 confirm: inactive

How did O=C1CC(=O)N(Cc2ccccc2)C(=S)N1 do in these assays?
Fh CTSL1 inh: inactive; TDP2 absorb: 32.3; NSD2 inh: inactive; SUMO HTRF inh: inactive; TDP2 confirm: inactive

How did O=C(CCNC(=O)N1C[C@H]2C[C@@H](C1)c1cccc(=O)n1C2)Nc1ccc(F)cc1 do in these assays?
Fh CTSL1 inh: inactive; TDP2 absorb: inactive; SUMO HTRF inh: inactive

What do the screens show for `CC(C)CNC(=O)c1c(N)n(Cc2ccc3c(c2)OCO3)c2nc3ccccc3nc12`?
Fh CTSL1 inh: inactive; TDP2 absorb: inactive; NSD2 inh: inactive; SUMO HTRF inh: inactive

What do the screens show for `COc1ccc(Cn2c(N)c(C(=O)NCc3ccco3)c3nc4ccccc4nc32)cc1OC`?
Fh CTSL1 inh: inactive; TDP2 absorb: inactive; NSD2 inh: inactive; SUMO HTRF inh: 99.9

How did O=c1c2ccccc2nc(/C=C/c2ccccc2O)n1-c1ccccc1O do in these assays?
Fh CTSL1 inh: inactive; TDP2 absorb: 30.1; NSD2 inh: inactive; SUMO HTRF inh: inactive; TDP2 confirm: inactive

Results for CCOc1cc(C2C(C#N)=C(N)Oc3c2c(=O)oc2ccccc32)ccc1OC(=O)c1cccs1 (stereo unspecified) ?
Fh CTSL1 inh: inactive; TDP2 absorb: inactive; NSD2 inh: inactive; SUMO HTRF inh: inactive

Results for COCCNC(=O)c1c(NC(=O)c2ccc(Br)o2)n(Cc2ccccc2)c2nc3ccccc3nc12 ?
Fh CTSL1 inh: inactive; TDP2 absorb: inactive; NSD2 inh: inactive; SUMO HTRF inh: 98.7

How did Nc1c(C(=O)OCC2CCCO2)c2nc3ccccc3nc2n1Cc1cccs1 (stereo unspecified) do in these assays?
Fh CTSL1 inh: inactive; TDP2 absorb: 30.9; NSD2 inh: inactive; SUMO HTRF inh: inactive; TDP2 confirm: inactive

What do the screens show for `CC(C)CN(CC(C)C)C(=O)C1C2c3ccccc3C(c3ccccc32)C1C(=O)O` (stereo unspecified)?
TDP2 absorb: inactive; NSD2 inh: inactive; SUMO HTRF inh: inactive

What do the screens show for `O=C1CC=C2C3CC4N(CCC45c4cc(O)c(O)cc4N1C25)CC3=CCBr` (stereo unspecified)?
TDP2 absorb: inactive; NSD2 inh: 107.0

How did Cc1cccc(C#N)c1 do in these assays?
TDP2 absorb: inactive

How did O=C1NCN(c2ccccc2)C12CCN(C(CCc1ccccc1)c1nnnn1-c1ccc3c(c1)OCCO3)CC2 (stereo unspecified) do in these assays?
TDP2 absorb: inactive

What do the screens show for `CN1CCN(c2ccc(Cl)cc2N)CC1`?
Fh CTSL1 inh: inactive; TDP2 absorb: inactive; NSD2 inh: inactive; SUMO HTRF inh: inactive

How did COC1CCCCC1NCCc1ccccc1 (stereo unspecified) do in these assays?
Fh CTSL1 inh: inactive; TDP2 absorb: 25.9; NSD2 inh: inactive; SUMO HTRF inh: inactive; TDP2 confirm: inactive

What do the screens show for `NNc1n[nH]c(=S)n1N`?
Fh CTSL1 inh: inactive; TDP2 absorb: 32.9; NSD2 inh: inactive; SUMO HTRF inh: inactive; TDP2 confirm: inactive

How did CC(C)n1cc(C(=O)N(CC(=O)NC(C)(C)C)Cc2ccccc2)cn1 do in these assays?
Fh CTSL1 inh: inactive; TDP2 absorb: inactive; NSD2 inh: inactive; SUMO HTRF inh: inactive

How did CN1CCN(c2ccc([N+](=O)[O-])c3no[n+]([O-])c23)CC1 do in these assays?
Fh CTSL1 inh: 17.5; TDP2 absorb: 24.6; NSD2 inh: 97.0; SUMO HTRF inh: 54.6; TDP2 confirm: 26.4

How did COc1cc(/C=C2\C(=O)NC(=O)N(c3ccccc3)C2=O)c([N+](=O)[O-])cc1OC do in these assays?
TDP2 absorb: 25; NSD2 inh: inactive; SUMO HTRF inh: inactive; TDP2 confirm: inactive

What do the screens show for `COc1cccc(C(c2nnnn2C2CCCCC2)N2CCC3(CC2)C(=O)NCN3c2ccccc2)c1OC` (stereo unspecified)?
TDP2 absorb: inactive

Results for COc1cc2c(cc1OC)-c1c(OC)c(OC)cc3c1[C@H](C2)N(C)CC3 ?
Fh CTSL1 inh: inactive; TDP2 absorb: 73.9; SUMO HTRF inh: inactive; TDP2 confirm: 55.9

What do the screens show for `C/C(=N\NC(=O)c1ccccc1O)c1c(O)n(Cc2ccccc2)c(=O)[nH]c1=O`?
Fh CTSL1 inh: inactive; TDP2 absorb: 27.9; NSD2 inh: inactive; SUMO HTRF inh: inactive; TDP2 confirm: inactive

Results for O=c1cc(C2CCNCC2)[nH][nH]1 ?
Fh CTSL1 inh: inactive; TDP2 absorb: 55.9; NSD2 inh: inactive; SUMO HTRF inh: inactive; TDP2 confirm: inactive

How did Cc1ccccc1[N+](=O)[O-] do in these assays?
TDP2 absorb: inactive

How did O=S(=O)(NC1CCCCC1)OCC(Cl)(Cl)Cl do in these assays?
Fh CTSL1 inh: inactive; TDP2 absorb: inactive; SUMO HTRF inh: inactive

Screening results: PubChem BioAssay, several laboratories
